Experimental data from ChEMBL document CHEMBL1154750 (J Med Chem, 2010).

Columns and labels:
[1] = biological target: Neuraminidase (Influenza A virus (A/Puerto Rico/8/1934(H1N1)), UniProt P03468); assay: Inhibition of Influenza Virus A/PR/8/34 neuraminidase chemiluminescence-based enzyme inhibition assay
Summary of the method: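 Chemiluminescent NA assay using NA-Star 1,2-dioxetane sialic acid substrate. Virus culture supernatant was serially 2-fold diluted in NA-Star buffer, and the dilution giving 40:1 signal-to-noise was used. Compound was preincubated with virus for 20 min at 37 C, then substrate (1:500) was added for 30 min at room temperature. Mean of six untreated virus controls set to 100%. IC50 from n = 3 assays, triplicate wells.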

[2] = biological target: T1, Neuraminidase (Influenza A virus, UniProt B4URF0); assay: Inhibition of Influenza Virus A/Belzig/2/01 (H1N1) neuraminidase; parameters: species or system Influenza A virus (A/swine/Belzig/2/2001(H1N1))
Summary of the method: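 Swine H1N1 NA assayed by NA-Star chemiluminescence. Compound was mixed with the diluted virus supernatant (dilution giving 40:1 signal-to-noise) for 20 min at 37 C, then substrate (1:500) was added for 30 min at room temperature. Activity relative to six untreated virus controls; IC50 from one assay, each concentration in triplicate.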

[3] = biological target: T1, Neuraminidase; assay: Inhibition of Influenza Virus A/Potsdam/15/81 (H1N1) neuraminidase
[4] = Cytotoxicity against MDCK cells; assay type: cell-based, Canis lupus familiaris; details: dog
Summary of the method: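 Confluent 3-day-old MDCK monolayers in EMEM with 10% FBS were exposed to serial 2-fold dilutions (triplicate) for 72 h at 37 °C, 5% CO2. Cells were fixed and stained with crystal violet-formalin, dye was extracted, and OD was read at 550/630 nm. Viability is given relative to six mock-treated controls. CC50 comes from the mean dose-response curve of two independent assays.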

[5] = biological target: T1, Neuraminidase; assay: Inhibition of Influenza Virus A/Horneburg/IDT7489/08 (H1N1) neuraminidase
Summary of the method: (§1)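 Swine H1N1 isolate NA measured by NA-Star chemiluminescence. The virus supernatant dilution giving 40:1 signal-to-noise was incubated with compound for 20 min at 37 C, then dioxetane sialic acid substrate (1:500) was added for 30 min at room temperature. Six untreated virus controls set to 100%. IC50 from n ≥ 4 assays, triplicate wells.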

[6] = biological target: T1, Neuraminidase; assay: Inhibition of Influenza Virus A/Brest/IDT7490/08 (H1N1) neuraminidase; summary of the method: as §1
[7] = tested on: Influenza A virus; assay: Antiviral activity against Influenza A virus (A/Puerto Rico/8/34(H1N1)) in MDCK cells assessed as reduction in plaque number by plaque reduction assay; details: A/Puerto Rico/8/1934(H1N1)

T1 sequence (B4URF0 whole entry): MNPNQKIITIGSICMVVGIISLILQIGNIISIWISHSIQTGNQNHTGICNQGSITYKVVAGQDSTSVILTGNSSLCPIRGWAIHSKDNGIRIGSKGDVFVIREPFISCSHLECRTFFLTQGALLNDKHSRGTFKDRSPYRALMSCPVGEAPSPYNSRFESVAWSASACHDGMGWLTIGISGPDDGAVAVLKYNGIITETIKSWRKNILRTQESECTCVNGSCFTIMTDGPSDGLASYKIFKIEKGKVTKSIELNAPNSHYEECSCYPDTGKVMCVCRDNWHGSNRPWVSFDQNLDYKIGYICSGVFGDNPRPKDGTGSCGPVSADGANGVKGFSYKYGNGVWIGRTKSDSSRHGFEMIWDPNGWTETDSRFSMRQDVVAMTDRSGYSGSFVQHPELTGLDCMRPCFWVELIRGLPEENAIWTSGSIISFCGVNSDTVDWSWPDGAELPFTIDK
Neuraminidase (Influenza A virus (A/Puerto Rico/8/1934(H1N1)), UniProt P03468), sequence (P03468 whole entry): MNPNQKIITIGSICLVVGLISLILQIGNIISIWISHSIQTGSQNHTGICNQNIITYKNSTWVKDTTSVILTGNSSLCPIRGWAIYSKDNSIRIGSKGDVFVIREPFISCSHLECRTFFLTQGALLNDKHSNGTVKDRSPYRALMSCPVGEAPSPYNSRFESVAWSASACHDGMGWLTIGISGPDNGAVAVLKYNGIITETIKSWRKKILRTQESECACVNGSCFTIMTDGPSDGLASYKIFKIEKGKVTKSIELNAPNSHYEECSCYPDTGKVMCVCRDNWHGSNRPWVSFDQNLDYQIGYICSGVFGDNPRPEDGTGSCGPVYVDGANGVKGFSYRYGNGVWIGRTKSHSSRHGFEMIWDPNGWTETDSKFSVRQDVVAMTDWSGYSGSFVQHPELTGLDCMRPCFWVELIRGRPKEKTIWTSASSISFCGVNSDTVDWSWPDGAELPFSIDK

Compound | IC50 [1] [µM] | also measured
O[C@@H](CC/C=C/c1ccccc1)CCc1ccccc1 | 4.13 | –
O=C(/C=C/C=C/c1ccccc1)CCc1ccccc1 | 6.1 | –
O=C(/C=C(O)\C=C\c1ccccc1)CCc1ccccc1 | 4.67 | –
O[C@@H](CCc1ccccc1)C[C@H](O)/C=C/c1ccccc1 | 29.8 | –
CC(C)=CCC/C(C)=C/CC/C(C)=C/CO [FARNESOL] | 81.4 | –
O=C(CCc1ccccc1)C[C@@H]1C[C@@H](c2ccccc2)c2c(cc(/C=C/c3ccccc3)oc2=O)O1 [KATSUMADAIN A] | 1.05 | IC50 [2]: 0.59 nM; IC50 [3]: 0.73 nM; CC50 [4]: 66.9 µM; IC50 [5]: 1.11 nM; IC50 [6]: 1.64 nM; IC50 [7]: 11.8 µM
